Calls of active or inactive are those of the source. No cut-off for these calls is given here.

This note sets out measurements from ChEMBL document CHEMBL5696442, “Discovery of type II inhibitors of TGFβ-activated kinase 1 (TAK1) and mitogen-activated protein kinase kinase kinase kinase 2 (MAP4K2)” (J Med Chem, 2015).

The target in assay [1] is Protein kinase C theta type (Homo sapiens) (UniProt Q04759). Briefly: Inhibition of PRKCQ (unknown origin) at 1 uM by Ambit Kinomescan binding assay relative to control. The essentials: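 In vitro ATP-site competition binding assay against a panel of over 420 kinases (KinomeScan), with compound tested at 10 or 1 μM.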
In assay [2] the target is Ribosomal protein S6 kinase alpha-4 (Homo sapiens) (UniProt O75676). Briefly: Inhibition of C-terminal RPS6KA4 kinase domain 2 (unknown origin) at 1 uM by Ambit Kinomescan binding assay relative to control.
Assay [3] concerns the target Mitogen-activated protein kinase kinase kinase 4 (Homo sapiens) (UniProt Q9Y6R4). Briefly: Inhibition of MAP3K4 Lys2 labeling site in human A-375 cells at 5 uM by KiNativ Profiling analysis relative to control. In kind it is cell-based.
For assay [4], the target named is Casein kinase I isoform epsilon (Homo sapiens) (UniProt P49674). In words: Inhibition of CSNK1E (unknown origin) at 1 uM by Ambit Kinomescan binding assay relative to control.
Assay [5] has as its target T1, Serine/threonine-protein kinase 3 (Homo sapiens) (UniProt Q13188).
T1 sequence (whole entry): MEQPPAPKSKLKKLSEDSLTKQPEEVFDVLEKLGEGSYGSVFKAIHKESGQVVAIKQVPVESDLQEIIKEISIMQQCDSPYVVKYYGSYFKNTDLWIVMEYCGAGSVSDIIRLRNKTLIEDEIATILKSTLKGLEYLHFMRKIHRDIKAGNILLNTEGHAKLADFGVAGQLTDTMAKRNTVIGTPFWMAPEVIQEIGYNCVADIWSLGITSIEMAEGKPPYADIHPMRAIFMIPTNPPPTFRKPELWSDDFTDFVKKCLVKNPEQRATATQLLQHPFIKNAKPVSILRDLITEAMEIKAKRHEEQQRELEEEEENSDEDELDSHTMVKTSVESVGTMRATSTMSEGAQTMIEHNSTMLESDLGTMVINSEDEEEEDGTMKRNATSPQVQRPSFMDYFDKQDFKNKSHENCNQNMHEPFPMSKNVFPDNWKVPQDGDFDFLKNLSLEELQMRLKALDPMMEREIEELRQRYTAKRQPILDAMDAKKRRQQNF
In words: Inhibition of MST2 (unknown origin) at 1 uM by Ambit Kinomescan binding assay relative to control.

The target in assay [6] is Serine/threonine-protein kinase 38-like (Homo sapiens) (UniProt Q9Y2H1). In words: Inhibition of NDR2 Lys1 labeling site harbouring KDTGHIYAMKILR in human A-375 cells at 0.5 uM by KiNativ Profiling analysis relative to control. The format is cell-based.
The target in assay [7] is Calcium/calmodulin-dependent protein kinase type 1 (Homo sapiens) (UniProt Q14012). Briefly: Inhibition of CAMK1 (unknown origin) at 10 uM by Ambit Kinomescan binding assay relative to control.
For assay [8], the target named is Tyrosine-protein kinase CSK (Homo sapiens, UniProt P41240). Briefly: Inhibition of CSK ACT labeling site harbouring VSDFGLTKEASSTQDTGK in human A-375 cells at 0.5 uM by KiNativ Profiling analysis relative to control. The format is cell-based.
In assay [9] the target is Casein kinase I isoform delta (Homo sapiens) (UniProt P48730). In words: Inhibition of CK1 delta K2 labeling site in human Huh-7 cells at 10 uM by KiNativ Profiling analysis relative to control. In kind it is cell-based.
Assay [10] concerns the target Myosin light chain kinase, smooth muscle (Homo sapiens) (UniProt Q15746). Briefly: Inhibition of smMLCK K1 labeling site in human Huh-7 cells at 10 uM by KiNativ Profiling analysis relative to control. The format is cell-based.
Assay [11] has as its system Receptor-type tyrosine-protein kinase FLT3 (Homo sapiens), P36888 [D835Y]. In words: Inhibition of FLT3 D835Y mutant (unknown origin) at 10 uM by Ambit Kinomescan binding assay relative to control.
For assay [12], the target named is Serine/threonine-protein kinase N2 (Homo sapiens) (UniProt Q16513). In words: Inhibition of PKN2 K2 labeling site in human Huh-7 cells at 1 uM by KiNativ Profiling analysis relative to control. In kind it is cell-based.
Serine/threonine-protein kinase N2 (Homo sapiens), sequence (Q16513 whole entry, looked up): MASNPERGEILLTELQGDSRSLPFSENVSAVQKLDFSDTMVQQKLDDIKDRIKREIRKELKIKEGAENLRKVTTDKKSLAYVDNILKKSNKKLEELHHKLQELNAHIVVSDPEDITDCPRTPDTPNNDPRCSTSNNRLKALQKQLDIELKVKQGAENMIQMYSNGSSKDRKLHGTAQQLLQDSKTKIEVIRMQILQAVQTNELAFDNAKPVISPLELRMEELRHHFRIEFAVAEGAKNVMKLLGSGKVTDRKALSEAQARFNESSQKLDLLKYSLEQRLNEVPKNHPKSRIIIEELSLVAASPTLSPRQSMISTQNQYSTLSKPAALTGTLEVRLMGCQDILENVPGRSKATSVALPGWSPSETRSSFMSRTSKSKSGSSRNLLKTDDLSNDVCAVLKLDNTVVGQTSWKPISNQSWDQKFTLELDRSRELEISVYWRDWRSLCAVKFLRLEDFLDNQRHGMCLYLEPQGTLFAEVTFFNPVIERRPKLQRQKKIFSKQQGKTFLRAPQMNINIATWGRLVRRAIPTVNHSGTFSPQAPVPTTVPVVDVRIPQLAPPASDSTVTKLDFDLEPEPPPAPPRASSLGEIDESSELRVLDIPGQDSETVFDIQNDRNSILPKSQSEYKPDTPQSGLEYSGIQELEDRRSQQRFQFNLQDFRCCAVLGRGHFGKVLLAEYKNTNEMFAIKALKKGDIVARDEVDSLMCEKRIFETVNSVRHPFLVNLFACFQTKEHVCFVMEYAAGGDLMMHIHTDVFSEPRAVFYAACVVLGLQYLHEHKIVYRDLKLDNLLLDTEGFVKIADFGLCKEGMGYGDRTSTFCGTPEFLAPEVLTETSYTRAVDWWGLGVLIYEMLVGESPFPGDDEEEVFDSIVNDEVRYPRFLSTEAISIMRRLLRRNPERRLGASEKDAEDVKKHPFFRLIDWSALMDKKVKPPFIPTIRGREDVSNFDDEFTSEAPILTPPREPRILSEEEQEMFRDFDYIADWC
For assay [13], the target named is T2, Dual specificity mitogen-activated protein kinase kinase 5 (Homo sapiens) (UniProt Q13163).
T2 sequence (whole entry): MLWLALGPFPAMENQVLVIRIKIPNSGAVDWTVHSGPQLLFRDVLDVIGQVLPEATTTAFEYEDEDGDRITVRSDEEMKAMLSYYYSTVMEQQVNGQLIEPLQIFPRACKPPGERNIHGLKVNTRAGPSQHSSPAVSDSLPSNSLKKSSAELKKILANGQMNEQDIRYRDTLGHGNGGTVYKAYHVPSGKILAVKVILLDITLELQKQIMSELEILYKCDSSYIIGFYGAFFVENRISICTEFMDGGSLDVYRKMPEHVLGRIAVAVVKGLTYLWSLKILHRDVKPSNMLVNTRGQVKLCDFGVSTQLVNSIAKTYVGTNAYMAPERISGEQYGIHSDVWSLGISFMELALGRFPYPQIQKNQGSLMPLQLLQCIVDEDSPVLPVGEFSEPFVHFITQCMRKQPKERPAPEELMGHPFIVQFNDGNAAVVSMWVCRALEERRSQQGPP
In words: Inhibition of MAP2K5 Lys2 labeling site in human A-375 cells at 5 uM by KiNativ Profiling analysis relative to control. In kind it is cell-based.

Assay [14] relates to Receptor-type tyrosine-protein kinase FLT3 (Homo sapiens), P36888 [N841I]. Briefly: Inhibition of FLT3 N841I mutant (unknown origin) at 10 uM by Ambit Kinomescan binding assay relative to control.
Assay [15] addresses Cyclin-dependent kinase 7 (Homo sapiens) (UniProt P50613). Briefly: Inhibition of CDK7 (unknown origin) at 10 uM by Ambit Kinomescan binding assay relative to control.
For assay [16], the target named is Calcium/calmodulin-dependent protein kinase type II subunit alpha (Homo sapiens) (UniProt Q9UQM7). Briefly: Inhibition of CAMK2a K2 labeling site in human Huh-7 cells at 1 uM by KiNativ Profiling analysis relative to control. In kind it is cell-based.
Assay [17] addresses T3, Dual specificity mitogen-activated protein kinase kinase 6 (Homo sapiens) (UniProt P52564).
T3 sequence (whole entry): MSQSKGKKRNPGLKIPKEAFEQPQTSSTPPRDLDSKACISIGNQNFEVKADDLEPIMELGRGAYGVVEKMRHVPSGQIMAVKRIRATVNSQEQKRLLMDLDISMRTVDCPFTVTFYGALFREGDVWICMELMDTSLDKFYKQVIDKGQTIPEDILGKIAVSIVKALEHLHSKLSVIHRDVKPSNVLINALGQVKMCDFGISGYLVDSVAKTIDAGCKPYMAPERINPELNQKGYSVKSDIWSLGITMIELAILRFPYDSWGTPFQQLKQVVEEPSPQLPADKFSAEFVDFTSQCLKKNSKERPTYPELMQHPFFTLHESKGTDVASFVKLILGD
Briefly: Inhibition of MAP2K6 K1 labeling site in human Huh-7 cells at 1 uM by KiNativ Profiling analysis relative to control. The format is cell-based.

Assay [18] concerns the target Casein kinase II subunit alpha (Homo sapiens) (UniProt P68400). In words: Inhibition of CSNK2A1 (unknown origin) at 10 uM by Ambit Kinomescan binding assay.
In assay [19] the target is Epidermal growth factor receptor (Homo sapiens) (UniProt P00533). In words: Inhibition of EGFR Lys1 labeling site harbouring IPVAIKELR in human Huh-7 cells at 1 uM by KiNativ Profiling analysis relative to control. The format is cell-based.

Casein kinase II subunit alpha (Homo sapiens), sequence (P68400 whole entry, looked up): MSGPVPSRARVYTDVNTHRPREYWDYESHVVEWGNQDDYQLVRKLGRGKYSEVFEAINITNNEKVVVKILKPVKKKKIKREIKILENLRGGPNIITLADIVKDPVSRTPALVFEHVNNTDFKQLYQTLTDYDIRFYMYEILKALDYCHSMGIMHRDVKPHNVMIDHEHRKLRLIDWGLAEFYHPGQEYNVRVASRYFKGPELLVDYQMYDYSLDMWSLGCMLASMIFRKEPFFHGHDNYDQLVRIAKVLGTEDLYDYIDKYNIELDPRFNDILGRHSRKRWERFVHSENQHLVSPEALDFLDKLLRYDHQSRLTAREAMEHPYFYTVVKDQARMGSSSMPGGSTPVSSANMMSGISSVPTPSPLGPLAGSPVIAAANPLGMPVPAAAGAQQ
Myosin light chain kinase, smooth muscle (Homo sapiens), sequence (Q15746 whole entry): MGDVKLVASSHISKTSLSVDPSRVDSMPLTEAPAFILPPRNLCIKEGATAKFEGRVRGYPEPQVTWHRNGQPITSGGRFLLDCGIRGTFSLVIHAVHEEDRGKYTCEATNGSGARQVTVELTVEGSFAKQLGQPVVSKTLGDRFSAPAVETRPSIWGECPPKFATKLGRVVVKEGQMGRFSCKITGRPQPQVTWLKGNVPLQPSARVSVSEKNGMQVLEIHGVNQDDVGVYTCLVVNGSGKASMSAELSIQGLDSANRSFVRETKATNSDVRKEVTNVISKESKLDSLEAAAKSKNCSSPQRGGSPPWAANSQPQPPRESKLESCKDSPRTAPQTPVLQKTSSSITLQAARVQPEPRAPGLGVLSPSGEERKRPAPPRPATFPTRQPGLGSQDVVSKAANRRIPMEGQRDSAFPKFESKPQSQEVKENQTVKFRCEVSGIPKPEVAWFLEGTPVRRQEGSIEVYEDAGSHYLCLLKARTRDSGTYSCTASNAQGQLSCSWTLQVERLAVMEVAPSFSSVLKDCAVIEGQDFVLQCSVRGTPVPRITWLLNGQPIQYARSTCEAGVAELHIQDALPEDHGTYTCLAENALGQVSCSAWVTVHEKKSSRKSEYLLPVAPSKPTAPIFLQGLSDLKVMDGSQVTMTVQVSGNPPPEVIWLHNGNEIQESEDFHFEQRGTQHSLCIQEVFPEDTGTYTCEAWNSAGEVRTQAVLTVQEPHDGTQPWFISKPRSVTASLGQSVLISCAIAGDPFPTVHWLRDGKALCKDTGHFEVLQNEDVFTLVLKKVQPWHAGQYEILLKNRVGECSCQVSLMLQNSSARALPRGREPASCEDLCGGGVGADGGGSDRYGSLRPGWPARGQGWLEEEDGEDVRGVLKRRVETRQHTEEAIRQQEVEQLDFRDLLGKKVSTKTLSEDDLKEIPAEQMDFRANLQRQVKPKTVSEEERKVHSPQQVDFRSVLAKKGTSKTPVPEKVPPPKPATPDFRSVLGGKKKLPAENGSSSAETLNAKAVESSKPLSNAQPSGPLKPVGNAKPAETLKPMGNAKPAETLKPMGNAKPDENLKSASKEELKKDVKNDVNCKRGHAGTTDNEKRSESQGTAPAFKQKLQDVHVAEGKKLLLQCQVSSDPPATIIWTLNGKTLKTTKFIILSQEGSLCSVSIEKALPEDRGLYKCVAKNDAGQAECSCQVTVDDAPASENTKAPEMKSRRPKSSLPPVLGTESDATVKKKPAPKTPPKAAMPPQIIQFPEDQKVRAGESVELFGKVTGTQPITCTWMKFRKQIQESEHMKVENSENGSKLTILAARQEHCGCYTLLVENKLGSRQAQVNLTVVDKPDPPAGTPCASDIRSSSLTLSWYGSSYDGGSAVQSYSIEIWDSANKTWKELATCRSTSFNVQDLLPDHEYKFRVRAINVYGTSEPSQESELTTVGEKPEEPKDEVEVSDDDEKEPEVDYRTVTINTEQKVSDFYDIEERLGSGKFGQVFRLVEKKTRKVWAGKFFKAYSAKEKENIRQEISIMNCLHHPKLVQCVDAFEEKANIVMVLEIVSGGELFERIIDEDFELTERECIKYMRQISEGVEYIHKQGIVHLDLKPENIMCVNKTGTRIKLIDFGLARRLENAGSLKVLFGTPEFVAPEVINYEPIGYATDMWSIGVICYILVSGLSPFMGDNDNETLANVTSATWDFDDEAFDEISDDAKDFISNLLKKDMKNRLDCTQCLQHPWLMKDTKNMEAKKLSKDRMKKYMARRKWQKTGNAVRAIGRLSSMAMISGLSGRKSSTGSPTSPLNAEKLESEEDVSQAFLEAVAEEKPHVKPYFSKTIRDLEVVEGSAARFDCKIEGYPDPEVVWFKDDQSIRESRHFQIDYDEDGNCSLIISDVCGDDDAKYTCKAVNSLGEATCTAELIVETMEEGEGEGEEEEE
Mitogen-activated protein kinase kinase kinase 4 (Homo sapiens), sequence (Q9Y6R4 whole entry, canonical isoform): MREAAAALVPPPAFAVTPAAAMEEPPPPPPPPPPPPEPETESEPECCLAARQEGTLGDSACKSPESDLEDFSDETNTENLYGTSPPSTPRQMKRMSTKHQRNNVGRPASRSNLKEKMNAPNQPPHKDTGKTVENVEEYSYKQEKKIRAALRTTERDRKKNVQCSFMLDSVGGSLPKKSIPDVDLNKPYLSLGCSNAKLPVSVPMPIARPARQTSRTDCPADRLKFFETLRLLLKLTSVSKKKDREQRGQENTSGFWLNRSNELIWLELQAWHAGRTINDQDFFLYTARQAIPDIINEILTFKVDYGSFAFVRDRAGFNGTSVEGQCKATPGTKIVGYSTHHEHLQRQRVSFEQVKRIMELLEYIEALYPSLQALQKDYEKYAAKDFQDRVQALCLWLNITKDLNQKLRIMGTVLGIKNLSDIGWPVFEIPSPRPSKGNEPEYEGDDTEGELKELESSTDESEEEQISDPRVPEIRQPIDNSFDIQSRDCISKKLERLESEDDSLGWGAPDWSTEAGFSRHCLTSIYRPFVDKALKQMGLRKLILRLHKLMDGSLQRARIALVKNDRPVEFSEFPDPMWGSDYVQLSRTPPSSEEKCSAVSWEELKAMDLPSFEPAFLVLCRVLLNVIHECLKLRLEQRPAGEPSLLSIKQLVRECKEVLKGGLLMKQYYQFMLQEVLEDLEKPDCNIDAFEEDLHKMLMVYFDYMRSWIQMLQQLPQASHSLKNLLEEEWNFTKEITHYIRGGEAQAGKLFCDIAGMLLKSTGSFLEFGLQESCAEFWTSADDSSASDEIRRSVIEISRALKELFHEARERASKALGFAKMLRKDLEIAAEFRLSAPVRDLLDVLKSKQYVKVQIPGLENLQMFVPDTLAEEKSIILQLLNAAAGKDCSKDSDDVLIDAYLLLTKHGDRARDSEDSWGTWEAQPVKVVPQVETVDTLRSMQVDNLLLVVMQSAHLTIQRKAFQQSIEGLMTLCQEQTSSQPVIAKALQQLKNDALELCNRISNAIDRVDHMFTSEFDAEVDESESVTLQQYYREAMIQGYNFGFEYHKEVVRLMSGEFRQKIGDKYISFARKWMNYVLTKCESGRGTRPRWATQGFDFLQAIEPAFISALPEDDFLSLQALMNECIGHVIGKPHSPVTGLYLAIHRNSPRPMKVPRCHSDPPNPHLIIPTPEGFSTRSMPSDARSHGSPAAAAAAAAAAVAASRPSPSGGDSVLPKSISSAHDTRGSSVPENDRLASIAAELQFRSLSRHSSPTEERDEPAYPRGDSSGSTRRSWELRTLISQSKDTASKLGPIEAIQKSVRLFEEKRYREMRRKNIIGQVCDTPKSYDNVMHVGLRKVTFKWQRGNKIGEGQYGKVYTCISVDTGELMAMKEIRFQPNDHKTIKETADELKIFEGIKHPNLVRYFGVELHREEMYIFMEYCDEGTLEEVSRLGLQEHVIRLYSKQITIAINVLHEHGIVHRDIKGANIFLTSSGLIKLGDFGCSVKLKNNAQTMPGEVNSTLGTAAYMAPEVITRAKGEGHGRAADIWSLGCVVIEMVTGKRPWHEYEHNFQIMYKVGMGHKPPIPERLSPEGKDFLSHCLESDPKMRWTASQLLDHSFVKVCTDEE

For `CCN1CCN(Cc2ccc(NC(=O)c3ccc(C)c(/C=C/c4cnc5[nH]ccc5c4OC)c3)cc2C(F)(F)F)CC1`, the inhibition – broadly, the change of the read-out against control, counted positive when it falls – in assay [1] was found to be 83%; in assay [2], 73%; in assay [3] it was 14.2%; in [4], 80%; in assay [5] it was 100%.
As for `CCN1CCN(Cc2ccc(NC(=O)c3ccc(C)c(Oc4ccnc5[nH]ccc45)c3)cc2C(F)(F)F)CC1`, the inhibition was 31.6% in assay [6]; 0% in assay [7]; 49.8% in assay [8]; 7.8% in assay [9]; -9% in assay [10]; 14% in [11]. Further, the inhibition was -6.3% in assay [12]; -7.1% in assay [13]; 0% in [14]; 2.4% in assay [15]; 5.8% in assay [16]; 16.3% in assay [17]. In addition, in [18], the inhibition entry is “inactive”.
Turning to `CNc1cc(Oc2cc(C(=O)Nc3cc(N4CCN(C)CC4)cc(C(F)(F)F)c3)ccc2C)ncn1`, the inhibition in assay [19] came out at 7.2%.
